Data as given in ChEMBL document CHEMBL1914422, “Activation of the c-Jun N-terminal kinase/activating transcription factor 3 (ATF3) pathway characterizes effective arylated diazeniumdiolate-based nitric oxide-releasing anticancer prodrugs” (J Med Chem, 2011).
pIC50: −log10 of the molar value. Calls of active or inactive are those of the source. No cut-off for these calls is given here.

Key:
[1] = Activation of JNK phosphorylation in human NCI-H1703 cells assessed as increase in ATF3 protein level at 1 uM within 2 hrs by Western blot analysis; format: cell-based
Mus musculus [2] = test: Induction of JNK phosphorylation in human NCI-H1703 cells xenografted NCr nu/nu Charles river mouse tumor assessed as increase in ATF3 protein level at 6 umol/kg, iv administered 3 times a week for 3 weeks by immunohistochemical analysis; format: functional, organism-based
NCI-H2122 = test: Antiproliferative activity against human NCI-H2122 cells after 72 hrs by MTT assay; format: functional, cell-based; conditions: NCI-H2122, 72 h
In short: (§1)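 Compounds (10 mM DMSO stocks, final DMSO ≤0.1%) added at increasing concentrations in PBS, incubated 72 h at 37 °C. MTT read-out, six repeats per concentration, at least two independent experiments.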

NCI-H1703 [3] = test: Cell cycle arrest in human NCI-H1703 cells assessed as accumulation at G2 phase at 1 uM after 6 hrs by FACS analysis (reference value: 8%); format: functional
[4] = Activation of JNK phosphorylation in human NCI-H1703 cells assessed as c-jun phosphorylation at Ser63 at 1 uM by Western blot analysis; format: cell-based
In short: (§2)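 Lysates immunoblotted with phospho-specific antibodies against SEK1/MKK4, SAPK/JNK, ATF2 and c-jun. Membranes reprobed for total SAPK/JNK as loading control. Representative blots shown.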

NCI-H1703 [5] = test: Upregulation of ATF3 expression in human NCI-H1703 cells at 1 uM pretreated with ATF3 siRNA for 48 hrs before compound challenge measured after 8 hrs by Western blot analysis; format: functional, cell-based
In short: (§3)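 H1703 cells at 60% confluence transfected with ATF3 siRNA, nonsilencing siRNA or reagent only (mock). After 48 h, cells treated with 1 μM compound or equal-volume DMSO for 8 h, then lysed. Western blots probed for ATF3, cleaved PARP p85 and cleaved caspase-3, with β-actin as loading control.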

NCI-H1703 [6] = test: Antitumor activity against human NCI-H1703 cells xenografted in athymic NCr Charles river nu/nu mouse assessed as reduction of tumor growth at 6 umol/kg, iv administered 3 times a week for 3 weeks relative to vehicle treated control; format: functional, organism-based
In short: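 H1703 xenografts (5×10^6 cells s.c., flank) in 7-week-old female athymic NCr-nu/nu mice, treated from tumor size ≥2×2×2 mm. Mice killed 2 h after the last dose; tumors excised and weighed. 13–15 mice/group; Mann-Whitney test against vehicle.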

NCI-H1703 [7] = test: Induction of apoptosis in human NCI-H1703 cells assessed as PARP p85 cleavage at 1 uM pretreated with ATF3 siRNA for 48 hrs before compound challenge measured after 8 hrs by Western blot analysis; format: functional, cell-based; in short: as §3
NCI-H1703 [8] = test: Induction of apoptosis in human NCI-H1703 cells assessed as apoptotic cells at 1 uM after 6 hrs by FACS analysis (reference value: 0.05%); format: functional
NCI-H1703 [9] = test: Induction of apoptosis in human NCI-H1703 cells assessed as PARP cleavage after 1 to 6 hrs by Western blot analysis; format: functional, cell-based
NCI-H441 = test: Antiproliferative activity against human NCI-H441 cells after 72 hrs by MTT assay; format: functional, cell-based; conditions: NCI-H441, 72 h; in short: as §1
NCI-H1703 [10] = test: Induction of apoptosis in human NCI-H1703 cells assessed as caspase 7 activation after 1 to 6 hrs by Western blot analysis; format: functional, cell-based
Mus musculus [11] = test: Induction of JNK phosphorylation in human NCI-H1703 cells xenografted NCr nu/nu Charles river mouse tumor at 6 umol/kg, iv administered 3 times a week for 3 weeks by immunohistochemical analysis; format: functional, organism-based
[12] = Antiproliferative activity against human NCI-H1373 cells after 72 hrs by MTT assay; format: functional, cell-based; conditions: NCI-H1373, 72 h; in short: as §1
[13] = Activation of JNK phosphorylation in human NCI-H1703 cells assessed as ATF2 phosphorylation at Thr71 at 1 uM by Western blot analysis; format: cell-based; in short: as §2
NCI-H1703 [14] = test: Antitumor activity against human NCI-H1703 cells xenografted in athymic NCr Charles river nu/nu mouse assessed as reduction of tumor weight at 6 umol/kg, iv administered 3 times a week for 3 weeks relative to vehicle treated control; format: functional; set-up: scale not given: the % may be the effect or the level left
In short: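 H1703 cells (5×10^6) injected s.c. into the flank of 7-week-old female athymic NCr-nu/nu mice. Dosing began once tumors reached at least 2×2×2 mm (typically 4 weeks). Body weight recorded before each injection. Mice sacrificed 2 h after the last dose and tumors excised and weighed. 13–15 mice/group; Mann-Whitney test; mean ± SE.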

[15] = Activation of JNK phosphorylation in human NCI-H1703 cells assessed as increase in ATF3 protein level at 1 uM by Western blot analysis; format: cell-based
[16] = Antiproliferative activity against human NCI-H1944 cells after 72 hrs by MTT assay; format: functional, cell-based; conditions: NCI-H1944, 72 h; in short: as §1
NCI-H1703 [17] = test: Induction of apoptosis in human NCI-H1703 cells assessed as caspase 3 cleavage at 1 uM pretreated with ATF3 siRNA for 48 hrs before compound challenge measured after 8 hrs by Western blot analysis; format: functional, cell-based; in short: as §3
Mus musculus [18] = test: Toxicity in human NCI-H1703 cells xenografted athymic NCr nu/nu Charles river mouse assessed as change in body weight at 6 umol/kg, iv administered 3 times a week for 3 weeks (reference value: 22.5 +/- 0.4g); format: organism-based; conditions: in vivo, 504 h
[19] = Activation of JNK phosphorylation at Thr183 and Tyr185 in human NCI-H1703 cells at 1 uM pretreated for 1 hr measured after 30 mins by Western blot analysis in presence of ROS scavenger tiron
NCI-H1703 [20] = test: Antitumor activity against human NCI-H1703 cells xenografted in NCr nu/nu Charles river mouse assessed as tissue death in tumor at 6 umol/kg, iv administered 3 times a week for 3 weeks by H and E staining method relative to control; format: functional, organism-based
In short: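 Female athymic NCr-nu/nu mice, 7 weeks old, received 5×10^6 H1703 cells s.c. in the flank. Tumors excised 2 h after the last dose, H&E stained, and scored for areas of cell death against vehicle controls.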

NCI-H1703 [21] = test: Induction of apoptosis in human NCI-H1703 cells assessed as caspase 3 activation after 1 to 6 hrs by Western blot analysis; format: functional, cell-based
NCI-H1703 [22] = test: Antiproliferative activity against human NCI-H1703 cells after 72 hrs by MTT assay; format: functional, cell-based; conditions: NCI-H1703, 72 h; in short: as §1
[23] = Activation of JNK phosphorylation in human NCI-H1703 cells assessed as ATF2 phosphorylation at Thr71 at 1 uM pretreated for 30 mins by Western blot analysis in presence of JNK inhibitor 1,9-pyrazoloanthrone; format: cell-based
In short: (§4)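 Before compound exposure (1 μM), H1703 cells received the JNK inhibitor 1,9-pyrazoloanthrone at 50 μM for 30 min. Phosphorylated JNK, ATF2 and c-jun, and ATF3 protein, then detected by Western blot. Representative blots shown.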

[24] = target: T1, Dual specificity mitogen-activated protein kinase kinase 4 (Homo sapiens) (UniProt P45985); test: Activation of SEK1 phosphorylation at Thr261 in human NCI-H1703 cells at 1 uM by Western blot analysis; format: cell-based; in short: as §2
T1 sequence (whole entry): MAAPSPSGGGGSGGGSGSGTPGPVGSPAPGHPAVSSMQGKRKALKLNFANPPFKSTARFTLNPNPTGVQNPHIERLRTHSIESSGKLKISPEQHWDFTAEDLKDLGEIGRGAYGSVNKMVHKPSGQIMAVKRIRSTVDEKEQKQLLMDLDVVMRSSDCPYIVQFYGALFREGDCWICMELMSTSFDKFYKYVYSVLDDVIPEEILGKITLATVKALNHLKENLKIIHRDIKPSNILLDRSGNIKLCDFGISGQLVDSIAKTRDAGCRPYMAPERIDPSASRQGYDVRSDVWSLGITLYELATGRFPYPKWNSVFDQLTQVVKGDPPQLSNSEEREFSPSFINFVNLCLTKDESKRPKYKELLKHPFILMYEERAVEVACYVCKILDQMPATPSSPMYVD

[25] = Activation of JNK phosphorylation in human NCI-H1703 cells assessed as c-jun phosphorylation at Ser63 at 1 uM pretreated for 30 mins by Western blot analysis in presence of JNK inhibitor 1,9-pyrazoloanthrone; format: cell-based; in short: as §4
[26] = Activation of JNK phosphorylation in human NCI-H1703 cells assessed as increase in ATF3 mRNA level at 1 uM after 1.5 hrs by quantitative real-time PCR analysis relative to control; format: cell-based
In short: (§5)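 Cells were H1703 treated with compound or DMSO control. Total RNA was isolated and residual genomic DNA removed. ATF3 mRNA was measured by quantitative RT-PCR with β-actin as internal control. Reported as mean ± SE.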

[27] = Activation of JNK phosphorylation at Thr183 and Tyr185 in human NCI-H1703 cells at 1 uM within 30 mins by Western blot analysis; format: cell-based
[28] = Activation of JNK phosphorylation in human NCI-H1703 cells assessed as increase in ATF3 mRNA level at 5 uM after 1.5 hrs by quantitative real-time PCR analysis relative to control; format: cell-based; in short: as §5
[29] = Activation of JNK phosphorylation in human NCI-H1703 cells assessed as increase in ATF3 protein level at 1 uM within 2 hrs by Western blot analysis in presence of JNK inhibitor 1,9-pyrozoloanthrone; format: cell-based; in short: as §4
[30] = Chemical stability of the compound in aqueous phosphate buffered saline assessed as half life at pH 7.4 in presence of 4 mM glutathione; format: physicochemical; conditions: gsh

Compound: CCOC(=O)N1CCN(/[N+]([O-])=N/Oc2ccc([N+](=O)[O-])cc2[N+](=O)[O-])CC1
- Activity [1]: Active
- Activity (Mus musculus [2]): Active
- pIC50 (NCI-H2122): 5.50
- Activity (NCI-H1703 [3]): 37%
- Activity [4]: Active
- Activity (NCI-H1703 [5]): inactive
- growth inhibition (GI) (NCI-H1703 [6]): Active
- Activity (NCI-H1703 [7]): inactive
- Activity (NCI-H1703 [8]): 14.4%
- Activity (NCI-H1703 [9]): Active
- pIC50 (NCI-H441): 6.03
- Activity (NCI-H1703 [10]): Active
- Activity (Mus musculus [11]): Active
- pIC50 [12]: 6.07
- Activity [13]: Active
- Activity (NCI-H1703 [14]): 49%
- Activity [15]: tde
- pIC50 [16]: < 5.00
- Activity (NCI-H1703 [17]): inactive
- Activity (Mus musculus [18]): 24.9 g
- Activity [19]: inactive
- Activity (NCI-H1703 [20]): Active
- Activity (NCI-H1703 [21]): Active
- pIC50 (NCI-H1703 [22]): 6.24
- Activity [23]: inactive
- Activity [24]: Active
- Activity [25]: inactive
- fold change (FC) [26]: 8
- Activity [27]: Active
- fold change (FC) [28]: 10
- Activity [29]: inactive

Compound: CCOC(=O)N1CCN(/[N+]([O-])=N/Oc2cc(OC)c([N+](=O)[O-])cc2[N+](=O)[O-])CC1
- t1/2 [30]: 38.6 min
- pIC50 (NCI-H2122): 5.24
- pIC50 (NCI-H441): 5.60
- pIC50 [12]: 5.68
- pIC50 [16]: < 5.00
- pIC50 (NCI-H1703 [22]): 5.80
- Activity [27]: inactive

Compound: CCOC(=O)N1CCCN(/[N+]([O-])=N/Oc2cc(OC)c([N+](=O)[O-])cc2[N+](=O)[O-])CC1
- t1/2 [30]: 59.6 min
- pIC50 (NCI-H2122): 5.00
- pIC50 (NCI-H441): 5.50
- pIC50 [12]: 5.51
- pIC50 [16]: < 5.00
- pIC50 (NCI-H1703 [22]): 5.74
- Activity [27]: inactive
